T cruzi HTS – blocks T. cruzi growth inside host cells; intracellular Trypanosoma cruzi in host cells, plate reader; activity score (inhibition), % at 5.01 µM; actives 4.9% (n = 22,000); in the data active = activity score above about 55%;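 also: parasites and compound incubated about four days before reading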
INS-1E rescue – INS-1E beta cell protection from cytokine death. INS-1E cytokine-induced death, ATP luminescence, 48 h; normalised: neutral wells 0, positive control 100. protection from cytokine-induced ATP loss, % at 10 µM. actives 0.1% (n = 20,000);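 active = mean replicate protection from cytokine-induced ATP loss at least 50% and at least 75% of replicates each reaching 50%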
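Test system: INS-1E rat cells | Quantity: 8000 cells per well | Medium: Phenol-red-free RPMI with 5% fetal bovine serum | Reagent: Cytokine cocktail of IFN-γ, TNF-α and IL-1β | Doses: One compound concentration, pin transfer | Timing: 48 h co-treatment, 10 min post-lysis read | Technique: Luminescent ATP assay (CellTiter-Glo)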
A1 apoptosis 2 – A1 inhibition read as caspase activation | caspase activation, % (test concentration not listed) | MEF A1-2A-BIM cells, caspase-Glo luminescence, 3 h; percent of clofoctol response, DMSO zero | AID 2465 | 24,000 tested, under 10 active; in the data active = caspase activation above about 5.9%
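Test system – A1-2A-BIM-expressing MEF cells · Input – 2500 cells/well · Medium – RPMI-1640 growth medium with 10% FBS · Compound dosing – 50 nL pinned compound · Timing – 3 h compound exposure at 37 °C · Technique – Caspase-Glo luminescence (DEVD substrate) · Evaluation – Caspase-3/7 activity from luminescence increase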
Large screens that a line does not name were inactive. This is one part of a sample in which hits are shown more often than they occur.

COC(=O)CCCCCCC(=O)N/N=C/CNC(=O)OC(C)(C)C	none
Cc1ccc(S(=O)(=O)Nc2ccc3c(c2)CC(=O)N([C@H](C)CO)C[C@H](C)[C@H](CN(C)Cc2ccc4c(c2)OCO4)O3)cc1	none
C[C@@H]1CN([C@H](C)CO)C(=O)Cc2cc(NC(=O)Nc3cccc4ccccc34)ccc2O[C@@H]1CN(C)Cc1ccccc1	T cruzi HTS 68
COc1ccc(NC(=O)Nc2cccc3c2O[C@H](CN(C)Cc2ccncc2)[C@H](C)CN([C@@H](C)CO)C3=O)cc1	none
C[C@@H]1CN([C@H](C)CO)C(=O)c2cccc(NC(=O)C3CC3)c2O[C@H]1CN(C)Cc1ccc(Oc2ccccc2)cc1	T cruzi HTS 63 (no result: A1 apoptosis 2)
C[C@@H]1CN([C@@H](C)CO)C(=O)c2cc(NC(=O)Cc3ccccc3)ccc2O[C@@H](C)CCCCO[C@H]1CN(C)C(=O)Nc1ccccc1	none (no result: T cruzi HTS, INS-1E rescue)
C[C@H](CO)N1C[C@H](C)[C@H](CN(C)C(=O)Nc2cccc3ccccc23)Oc2ncc(-c3ccc(F)cc3)cc2C1=O	none
C[C@H]1CN([C@@H](C)CO)C(=O)Cc2cc(NS(=O)(=O)c3ccc(F)cc3)ccc2O[C@@H]1CN(C)S(=O)(=O)c1ccc(Cl)cc1	none
C[C@H]1CCCCO[C@H](CN(C)C(=O)NC2CCCCC2)[C@@H](C)CN([C@@H](C)CO)C(=O)c2cc(NC(=O)Nc3ccc(C(F)(F)F)cc3)ccc2O1	none (no result: T cruzi HTS, INS-1E rescue)
O=C(NO)c1cccc(C(=O)N/N=C/c2cc(Br)cs2)c1	none (no result: A1 apoptosis 2)
C[C@H](CO)N1C[C@H](C)[C@H](CN(C)Cc2ccc(-c3ccccc3)cc2)Oc2ccc(NC(=O)Nc3ccc(C(F)(F)F)cc3)cc2C1=O	none (no result: INS-1E rescue)
C[C@@H]1CN([C@@H](C)CO)C(=O)c2cccc(NC(=O)Nc3ccccc3)c2O[C@H]1CN(C)S(=O)(=O)c1ccc(Cl)cc1	none (no result: A1 apoptosis 2)
C[C@@H]1CN([C@H](C)CO)C(=O)c2cccc(NS(=O)(=O)c3ccc(Cl)cc3)c2O[C@H]1CN(C)Cc1ccc(-c2ccccc2)cc1	none (no result: A1 apoptosis 2)
C[C@@H]1CN([C@@H](C)CO)C(=O)c2cccc(NC(=O)c3ccncc3)c2O[C@H]1CN(C)Cc1ccc(-c2ccccc2)cc1	T cruzi HTS 83 (no result: A1 apoptosis 2)
O=C(N/N=C/c1ccc(OCCO)cc1)c1ccccn1	none
C[C@@H]1CN([C@H](C)CO)C(=O)c2cccc(NC(=O)Nc3ccccc3)c2O[C@H]1CN(C)Cc1ccc(Oc2ccccc2)cc1	none
C[C@H]1CN([C@@H](C)CO)C(=O)Cc2cc(NS(=O)(=O)c3ccc(Cl)cc3)ccc2O[C@H]1CN(C)Cc1ccc(Cl)c(Cl)c1	none
Cc1ccc(S(=O)(=O)N(C)C[C@@H]2Oc3ncc(C#Cc4ccccc4)cc3C(=O)N([C@H](C)CO)C[C@@H]2C)cc1	T cruzi HTS 57
C[C@@H]1CN([C@H](C)CO)C(=O)c2cccc(NC(=O)Nc3ccc(F)cc3)c2O[C@H]1CN(C)Cc1ccc(-c2ccccc2)cc1	none
C[C@H](CO)N1C[C@H](C)[C@H](CN(C)Cc2ccccc2)OCCCC[C@H](C)Oc2ccc(NS(=O)(=O)c3ccccc3)cc2C1=O	none (no result: T cruzi HTS, INS-1E rescue)
C[C@@H]1CN([C@H](C)CO)C(=O)c2cc(NC(=O)Nc3ccc(F)cc3)ccc2O[C@@H]1CN(C)S(=O)(=O)c1cn(C)cn1	none
C[C@@H]1CCCCO[C@H](CN(C)C(=O)Nc2ccc(C(F)(F)F)cc2)[C@@H](C)CN([C@H](C)CO)C(=O)c2cc(NC(=O)Nc3ccc(C(F)(F)F)cc3)ccc2O1	T cruzi HTS 65
C[C@H](CO)N1C[C@H](C)[C@H](CN(C)S(=O)(=O)c2cccs2)Oc2ncc(C#Cc3ccc(C(F)(F)F)cc3)cc2C1=O	T cruzi HTS 87
CC(C)=CCC[C@@H](C)C/C=N/NC(=O)c1cccc(C(=O)NO)c1	none
COc1ccc(NC(=O)Nc2cccc3c2O[C@@H](CN(C)Cc2ccc(Cl)c(Cl)c2)[C@@H](C)CN([C@H](C)CO)C3=O)cc1	T cruzi HTS 59 (no result: A1 apoptosis 2)
COC(=O)C(CC#Cc1ccc2c(c1)[C@]1(C(=O)N2)[C@H](c2ccc(O)cc2)N2[C@H](c3ccccc3)[C@H](c3ccccc3)OC(=O)[C@H]2[C@@H]1C(N)=O)C(=O)OC	none (no result: T cruzi HTS, INS-1E rescue)
C[C@@H]1CN([C@H](C)CO)C(=O)c2cccc(NC(=O)c3ccncc3)c2O[C@@H]1CN(C)C(=O)Nc1ccc(F)cc1	none
C[C@H](CO)N1C[C@H](C)[C@@H](CN(C)Cc2ccc(Oc3ccccc3)cc2)OCc2cnnn2CCCC1=O	T cruzi HTS 82.9 (no result: INS-1E rescue)
C[C@@H]1CN([C@H](C)CO)C(=O)Cc2cc(NS(C)(=O)=O)ccc2O[C@@H]1CN(C)Cc1ccc(Cl)c(Cl)c1	none (no result: A1 apoptosis 2)
O=C(CCCCCC(=O)N/N=C/c1ccco1)NO	none (no result: T cruzi HTS, INS-1E rescue)
O=C(CCCCCCC(=O)N/N=C/c1nccs1)NO	none (no result: T cruzi HTS, INS-1E rescue)
C[C@H](CO)N1C[C@H](C)[C@H](CN(C)Cc2cccc(C(F)(F)F)c2)Oc2ncc(Br)cc2C1=O	none (no result: INS-1E rescue)
C[C@@H]1CN([C@H](C)CO)C(=O)Cc2cc(N(C)C)ccc2O[C@H]1CN(C)Cc1ccc(Oc2ccccc2)cc1	T cruzi HTS 56.9 (no result: A1 apoptosis 2)
C[C@@H]1CN([C@H](C)CO)C(=O)c2cccc(NC(=O)c3ccncc3)c2O[C@H]1CN(C)Cc1ccccc1	T cruzi HTS 80 (no result: A1 apoptosis 2)
C[C@@H]1CCCCO[C@H](CN(C)C(=O)NC2CCCCC2)[C@@H](C)CN([C@H](C)CO)C(=O)c2cc(NC(=O)Nc3ccc(C(F)(F)F)cc3)ccc2O1	T cruzi HTS 64 (no result: A1 apoptosis 2)
C[C@@H]1CCCCO[C@@H](CN(C)Cc2ccc(C(=O)Nc3ccccc3N)cc2)[C@@H](C)CN([C@H](C)CO)C(=O)c2cc(NC(=O)Nc3ccc(C(F)(F)F)cc3)ccc2O1	T cruzi HTS 81
C[C@H](CO)N1C[C@H](C)[C@H](CN(C)S(=O)(=O)c2ccccc2)Oc2ncc(C#Cc3ccc(F)cc3)cc2C1=O	none (no result: INS-1E rescue)
COc1cc(O)cc(OC)c1/C=N/NC(=O)CCCCC(=O)NO	none (no result: A1 apoptosis 2)
C[C@H](CO)N1C[C@H](C)[C@H](CN(C)S(=O)(=O)c2cccs2)Oc2ncc(C#Cc3ccc(F)cc3)cc2C1=O	T cruzi HTS 65 (no result: INS-1E rescue, A1 apoptosis 2)
C[C@H]1CN([C@@H](C)CO)C(=O)Cc2cc(NC(=O)C3CCCCC3)ccc2O[C@H]1CN(C)Cc1ccc(Oc2ccccc2)cc1	none (no result: A1 apoptosis 2)
[N-]=[N+]=Nc1ccc(C[C@H]2C(=O)O[C@@H](Cc3ccccc3)[C@H]3C=C(/C=C/C4CC4)CN32)cc1	none (no result: T cruzi HTS, INS-1E rescue)
Cc1noc(C)c1NC(=O)N(C)C[C@H]1OCCCC[C@H](C)Oc2ccc(NC(=O)NC(C)C)cc2C(=O)N([C@@H](C)CO)C[C@H]1C	none (no result: T cruzi HTS, INS-1E rescue)
C[C@H]1CN([C@@H](C)CO)C(=O)c2cccc(NC(=O)Nc3ccccc3)c2O[C@@H]1CN(C)Cc1ccc(C(=O)Nc2ccccc2N)cc1	T cruzi HTS 73.6
Cc1ccc(S(=O)(=O)Nc2ccc3c(c2)C(=O)N([C@@H](C)CO)C[C@H](C)[C@H](CN(C)C(=O)Nc2ccc(C(F)(F)F)cc2)OCCCC[C@H](C)O3)cc1	none (no result: T cruzi HTS, INS-1E rescue)
COC(=O)CCCCCCC(=O)N/N=C/C1(NC(=O)OC(C)(C)C)CCCC1	none (no result: A1 apoptosis 2)
C[C@H](CO)N1C[C@H](C)[C@H](CN(C)Cc2ccc(Oc3ccccc3)cc2)Oc2ccc(N(C)C)cc2CC1=O	none (no result: A1 apoptosis 2)
C[C@@H]1CN([C@@H](C)CO)C(=O)CCCn2nncc2CO[C@H]1CN(C)S(=O)(=O)c1ccc(-c2ccccc2)cc1	none
CC(C)(C)OC(=O)NC1(/C=N/NC(=O)CCCCCCC(=O)Nc2ccccc2O)CCCC1	none (no result: A1 apoptosis 2)
Cc1ccc(S(=O)(=O)Nc2ccc3c(c2)C(=O)N([C@H](C)CO)C[C@H](C)[C@@H](CN(C)C(=O)Nc2ccc(C(F)(F)F)cc2)OCCCC[C@@H](C)O3)cc1	T cruzi HTS 75

Bioassay records deposited in PubChem BioAssay by Broad Institute.
